Assay results published in ChEMBL document CHEMBL4038303, “Simultaneous Drug Targeting of the Promoter MYC G-Quadruplex and BCL2 i-Motif in Diffuse Large B-Cell Lymphoma Delays Tumor Growth” (J Med Chem, 2017).
Activity calls are given as the source filed them. No cut-off for these calls is given here.

Key:
[1] = species on record: Homo sapiens; assay: Stabilization of BCL2 i-motif promoter DNA in MYC translocation-positive and BCL2 amplification-positive human U2932 cells assessed as potentiation of CPA-induced apoptosis by measuring increase in caspase-3 activity at 3 uM after 24 hrs in presence of NSC-338258 by AFC based fluorescence assay (reference value: 30%)
[2] = tested on: U2932; assay: Potentiation of CPA-induced antitumor activity against human U2932 cells xenografted in SCID mouse assessed as tumor growth inhibition at 10 mg/kg, ip for 5 days cotreated with 7.5 mg/kg NSC-338258 measured on day 12 post first treatment (reference value: 67%); type: functional
Procedure, shortened: (§1)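 U2932 DLBCL cells (10 × 10^6 in 100 μL sterile saline, viability >91%) injected subcutaneously into left flank of SCID mice (6−8 weeks, immunoglobulin ≤20 μg/mL). Mice pair-matched by tumor volume. Drugs given ip daily for 5 days, CPA 30 mg/kg; controls received all diluents. Tumor volume = a2 × b/2 (a smallest, b largest diameter); n = 5−8; Grubbs' test for outliers.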

[3] = species on record: Homo sapiens; assay: Binding affinity to BLC2 i-motif promoter DNA in human SUDHL4 BCL2 translocation-positive cells assessed as downregulation of BCL2 protein levels at 1 to 3 uM after 24 hrs by Western blot analysis
Procedure, shortened: (§2)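 Cell lines treated 24 h with compound up to 3 μM, with untreated and DMSO-treated controls. Lysates (20 μg total protein) probed by Western blot for BCL2 or MYC with antibodies at 1:1000; actin as loading control. Blots representative of triplicate experiments.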

[4] = tested on: U2932; assay: Potentiation of CPA-induced antitumor activity against human U2932 cells xenografted in SCID mouse assessed as tumor growth inhibition at 10 mg/kg, ip for 5 days cotreated with 7.5 mg/kg NSC-338258 measured on day 9 post first treatment (reference value: 50%); type: functional; procedure, shortened: as §1
[5] = species on record: Homo sapiens; assay: Stabilization of BCL2 i-motif promoter DNA in BCL2 translocation-positive human SUDHL4 cells assessed as potentiation of CPA-induced apoptosis by measuring increase in caspase-3 activity at 3 uM after 24 hrs in presence of NSC-338258 by AFC based fluorescence assay (reference value: 30%)
[6] = species on record: Homo sapiens; assay: Binding affinity to c-myc G-quadruplex DNA in human HT cells assessed as downregulation of MYC protein levels up to 3 uM after 24 hrs by Western blot analysis; type: cell-based; procedure, shortened: as §2
[7] = tested on: U2932; assay: Potentiation of CPA-induced antitumor activity against human U2932 cells xenografted in SCID mouse assessed as tumor growth inhibition at 10 mg/kg, ip for 5 days cotreated with 7.5 mg/kg NSC-338258 measured on day 15 post first treatment (reference value: 44%); type: functional; procedure, shortened: as §1
[8] = tested on: HT; assay: Down regulation of BLC2 mRNA level in human HT cells up to 3 uM after 24 hrs by qPCR method; type: functional, cell-based
Procedure, shortened: (§3)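 DLBCL lines grown in RPMI with 10% FBS (SUDHL4 15% FBS) and penicillin/streptomycin. Cells exposed for 24 h to rising concentrations up to 3 μM; DMSO as vehicle control. Total RNA isolated, target mRNA measured by TaqMan real-time qPCR, normalized to TBP and expressed relative to untreated cells; triplicate experiments, two-tailed t test.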

[9] = species on record: Homo sapiens; assay: Stabilization of BCL2 i-motif promoter DNA in BCL2 and MYC translocation-positive human VAL cells assessed as potentiation of CPA-induced apoptosis by measuring increase in caspase-3 activity at 3 uM after 24 hrs in presence of NSC-338258 by AFC based fluorescence assay (reference value: 30%)
[10] = tested on: Mus musculus; assay: Reduction in Bcl2 mRNA level in tumor of SCID mouse xenografted with human U2932 cells at 10 mg/kg, ip administered for 5 consecutive days cotreated with CPA and NSC-338258 by qPCR method; type: functional, organism-based
Procedure, shortened: (§4)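 Tumors from U2932 xenograft SCID mice given ip treatment daily for 5 days were harvested. Total RNA was taken from the same tumor preparations used for protein lysates, and MYC or BCL2 mRNA was quantified by TaqMan qPCR normalized to TBP. Comparisons were made with diluent-treated mice or CPA-only mice.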

[11] = species on record: Homo sapiens; assay: Binding affinity to BLC2 i-motif promoter DNA in human VAL BCL2 and MYC translocation-positive cells assessed as downregulation of BCL2 protein levels at 1 to 3 uM after 24 hrs by Western blot analysis; procedure, shortened: as §2
[12] = tested on: U2932; assay: Potentiation of CPA-induced antitumor activity against human U2932 cells xenografted in SCID mouse assessed as reduction in tumor burden AUC at 10 mg/kg, ip for 5 days cotreated with 5 to 7.5 mg/kg NSC-338258 measured on day 9 to 15 post first treatment; type: functional, organism-based; procedure, shortened: as §1
[13] = species on record: Homo sapiens; assay: Binding affinity to c-myc G-quadruplex DNA in BCL2 translocation-positive human SUDHL4 cells assessed as downregulation of MYC mRNA levels up to 3 uM after 24 hrs by qPCR method relative to control; procedure, shortened: as §3
[14] = tested on: Mus musculus; assay: Toxicity in scid mouse xenografted with human U2932 cells assessed as change in body weight at 10 mg/kg, ip administered for 5 consecutive days in presence of CPA; type: organism-based; details: in vivo
Procedure, shortened: (§5)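 SCID mice (6−8 weeks, female or male, serum immunoglobulin ≤20 μg/mL by ELISA) implanted subcutaneously in left flank with 10 × 10^6 U2932 cells in 100 μL saline; pair-matched by tumor volume; dosed ip daily for 5 days; controls received all compound diluents; tumor volume a2 × b/2; outliers by Grubbs' test; two-tailed t test with Šidák–Bonferroni correction.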

[15] = species on record: Homo sapiens; assay: Binding affinity to c-myc G-quadruplex DNA in MYC translocation-positive and BCL2 amplification-positive human U2932 cells assessed as downregulation of MYC mRNA levels up to 3 uM after 24 hrs by qPCR method relative to control; procedure, shortened: as §3
[16] = species on record: Homo sapiens; assay: Binding affinity to BLC2 i-motif promoter DNA in BCL2 and MYC translocation-positive human VAL cells assessed as downregulation of Bcl2 mRNA levels at 1 to 3 uM after 24 hrs by qPCR method relative to control; procedure, shortened: as §3
[17] = species on record: Homo sapiens; assay: Binding affinity to BLC2 i-motif promoter DNA in MYC translocation-positive and BCL2 amplification-positive human U2932 cells assessed as downregulation of Bcl2 mRNA levels at 1 to 3 uM after 24 hrs by qPCR method relative to control; procedure, shortened: as §3
[18] = tested on: Mus musculus; assay: Reduction in Myc mRNA level in tumor of SCID mouse xenografted with human U2932 cells at 10 mg/kg, ip administered for 5 consecutive days cotreated with CPA and NSC-338258 by qPCR method; type: functional, organism-based; procedure, shortened: as §4
[19] = tested on: Mus musculus; assay: Toxicity in scid mouse xenografted with human U2932 cells assessed as change in body weight at 10 mg/kg, ip administered for 5 consecutive days in presence of CPA and NSC-338258; type: organism-based; details: in vivo; procedure, shortened: as §5
[20] = species on record: Homo sapiens; assay: Binding affinity to BLC2 i-motif promoter DNA in BCL2 translocation-positive human SUDHL4 cells assessed as downregulation of Bcl2 mRNA levels at 1 to 3 uM after 24 hrs by qPCR method; procedure, shortened: as §3
[21] = tested on: U2932; assay: Antitumor activity against human U2932 cells xenografted in SCID mouse assessed as reduction in tumor burden at 10 mg/kg, ip for 5 days cotreated with 5 to 7.5 mg/kg NSC-338258 measured on day 9 to 15 post first treatment
[22] = species on record: Homo sapiens; assay: Stabilization of BCL2 i-motif promoter DNA in BCL2 and MYC translocation-positive human VAL cells assessed as potentiation of CPA-induced cytotoxicity by measuring fold reduction in CPA IC50 at 2 to 3 uM after 96 hrs by MTS assay
Procedure, shortened: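 MTS viability assay. 100 000 cells incubated 96 h with increasing CPA alone or with ligand (1−3 μM). Viability expressed relative to untreated cells. CPA IC50 fitted by Boltzmann sigmoidal equation with variable slope, and fold change in IC50 taken from the fitted values.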

[23] = species on record: Homo sapiens; assay: Binding affinity to BLC2 i-motif promoter DNA in human U2932 MYC translocation-positive and BCL2 amplification-positive cells assessed as downregulation of BCL2 protein levels at 1 to 3 uM after 24 hrs by Western blot analysis; procedure, shortened: as §2

For `COc1ccc2c(c1)CN([C@@H](C)[C@H]1CC[C@H]3[C@@H]4CC[C@H]5C[C@@H](O)CC[C@]5(C)[C@H]4CC[C@]13C)CO2`, the Activity [1] was 100%, the TGI [2] was 46% and the Activity [3] was “Active”. The TGI [4] was 50%, the Activity [5] was 100% and the Activity [6] was “inactive”. For the same molecule, the TGI [7] was 37%, the Activity [8] was “inactive” and the Activity [9] was 100%. For the same molecule, the Activity [10] was “Active”, the Activity [11] was “Active” and the Activity [12] was “Active”. The Activity [13] was “inactive”, the Activity [14] was “Non-Toxic” and the Activity [15] was “inactive”. For the same molecule, the Activity [16] was 11 to 37%, the Activity [17] was 11 to 37% and the Activity [18] was “Active”. For the same molecule, the Activity [19] was “Non-Toxic”, the Activity [20] was 11 to 37% and the Activity [21] was “inactive”. The fold change (FC) [22] was 1.7 and the Activity [23] was “Active”.
